Measurements as given in ChEMBL document CHEMBL2034960, “Bryonolic acid transcriptional control of anti-inflammatory and antioxidant genes in macrophages in vitro and in vivo” (J Nat Prod, 2012).
Activity calls are given as the source filed them. The rule behind the calls is not given here.

Tests used:
[1] = biological target: T1, Nuclear factor erythroid 2-related factor 2 (Mus musculus) (UniProt Q60795); experiment: Induction of Nrf2-mediated GR mRNA expression in mouse RAW264.7 cells at 100 uM after 24 hrs by quantitative RT-PCR analysis relative to control; type: cell-based
T1 sequence (whole entry): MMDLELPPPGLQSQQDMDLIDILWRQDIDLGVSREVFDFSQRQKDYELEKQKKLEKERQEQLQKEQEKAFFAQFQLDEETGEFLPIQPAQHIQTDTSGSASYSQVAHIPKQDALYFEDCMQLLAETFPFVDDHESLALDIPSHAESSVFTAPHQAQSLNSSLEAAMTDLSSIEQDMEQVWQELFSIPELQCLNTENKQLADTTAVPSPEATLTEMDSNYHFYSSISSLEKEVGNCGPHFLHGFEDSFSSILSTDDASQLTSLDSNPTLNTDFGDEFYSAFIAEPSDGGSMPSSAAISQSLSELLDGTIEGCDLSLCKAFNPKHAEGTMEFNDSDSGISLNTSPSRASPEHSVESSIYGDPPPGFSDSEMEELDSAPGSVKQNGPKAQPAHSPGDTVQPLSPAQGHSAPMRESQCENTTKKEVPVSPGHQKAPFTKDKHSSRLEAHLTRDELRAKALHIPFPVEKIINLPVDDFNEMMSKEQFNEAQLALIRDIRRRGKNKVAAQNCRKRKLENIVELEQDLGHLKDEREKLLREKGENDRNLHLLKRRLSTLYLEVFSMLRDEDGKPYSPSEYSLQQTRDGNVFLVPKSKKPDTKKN

RAW264.7 [2] = experiment: Antioxidant activity in LPS-stimulated mouse RAW264.7 cells assessed as induction of HO-1 mRNA expression at 100 uM after 4 hrs by RT-PCR analysis relative to control; type: functional
[3] = biological target: T1, Nuclear factor erythroid 2-related factor 2 (Mus musculus); experiment: Induction of Nrf2-mediated HO1 […] expression in C57BL/6 mouse primary peritoneal macrophages at 50 uM after 48 hrs by immunoblot analysis
Mus musculus = experiment: Induction of HO1 […] expression in Nrf2-wild type C57BL/6 mouse liver at 500 mg/kg, ip measured after 8 hrs by immunoblot analysis
[4] = biological target: T1, Nuclear factor erythroid 2-related factor 2 (Mus musculus); experiment: Induction of Nrf2-mediated NQO1 mRNA expression in mouse RAW264.7 cells at 100 uM after 20 hrs by quantitative RT-PCR analysis relative to control; type: cell-based
Outline: (§1)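 RAW 264.7 cells (DMEM, 10% FBS, 37°C, 5% CO2) exposed to 100 μM compound for a series of time points without stated LPS activation. Total RNA isolated, converted to cDNA, and NQO1 quantified by TaqMan real-time RT-PCR using mouse-specific assays. Fold change versus control derived by the ΔΔCt relative quantification method (40 cycles, 95/60 °C).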

RAW264.7 [5] = experiment: Antioxidant activity in LPS-stimulated mouse RAW264.7 cells assessed as induction of HO-1 mRNA expression at 100 uM after 20 hrs by RT-PCR analysis relative to control; type: functional
RAW264.7 [6] = experiment: Antiinflammatory activity in mouse RAW264.7 cells assessed as inhibition of LPS-induced nitric oxide production at 50 to 100 uM after 24 hrs by Griess method; type: functional; parameters: scale not given: the % may be the effect or the level left
RAW264.7 [7] = experiment: Antioxidant activity in LPS-stimulated mouse RAW264.7 cells assessed as induction of HO-1 mRNA expression at 50 uM after 24 hrs by RT-PCR analysis; type: functional, cell-based
[8] = biological target: T1, Nuclear factor erythroid 2-related factor 2 (Mus musculus); experiment: Induction of Nrf2-mediated NQO1 mRNA expression in mouse RAW264.7 cells at 100 uM after 24 hrs by quantitative RT-PCR analysis relative to control; type: cell-based; outline: as §1
RAW264.7 [9] = experiment: Cytotoxicity against mouse RAW264.7 cells at 100 uM after 8 hrs by MTT assay; type: cell-based; conditions: raw264.7, 8 h
[10] = biological target: T1, Nuclear factor erythroid 2-related factor 2 (Mus musculus); experiment: Induction of Nrf2-mediated CAT mRNA expression in mouse RAW264.7 cells at 100 uM after 16 hrs by quantitative RT-PCR analysis relative to control; type: cell-based
[11] = biological target: T1, Nuclear factor erythroid 2-related factor 2 (Mus musculus); experiment: Induction of Nrf2-mediated GCLC mRNA expression in mouse RAW264.7 cells at 100 uM after 20 hrs by quantitative RT-PCR analysis relative to control; type: cell-based
RAW264.7 [12] = experiment: Antioxidant activity in LPS-stimulated mouse RAW264.7 cells assessed as induction of HO-1 mRNA expression at 100 uM after 4 hrs by RT-PCR analysis; type: functional, cell-based
RAW264.7 [13] = experiment: Antiinflammatory activity in mouse RAW264.7 cells assessed as inhibition of LPS-induced iNOS protein expression at 100 uM after 4 hrs by immunoblot analysis
[14] = biological target: T1, Nuclear factor erythroid 2-related factor 2 (Mus musculus); experiment: Induction of Nrf2-mediated HO1 […] expression in C57BL/6 mouse primary peritoneal macrophages after 48 hrs by immunoblot analysis
RAW264.7 [15] = experiment: Antioxidant activity in mouse RAW264.7 cells assessed as induction of HO1 expression at 100 uM after 24 hrs by immunoblot analysis; type: functional, cell-based
[16] = test system: Peritoneal macrophage cell; experiment: Induction of HO1 […] expression in Nrf2-knockout mouse primary peritoneal macrophages at 5 to 100 uM after 48 hrs by immunoblot analysis; type: functional, cell-based
[17] = Solubility of the compound in DMSO; type: physicochemical
[18] = biological target: T1, Nuclear factor erythroid 2-related factor 2 (Mus musculus); experiment: Induction of Nrf2-mediated HO1 mRNA expression in mouse RAW264.7 cells at 100 uM after 24 hrs by quantitative RT-PCR analysis relative to control; type: cell-based
[19] = biological target: T1, Nuclear factor erythroid 2-related factor 2 (Mus musculus); experiment: Induction of Nrf2-mediated CAT mRNA expression in mouse RAW264.7 cells at 100 uM after 20 hrs by quantitative RT-PCR analysis relative to control; type: cell-based
RAW264.7 [20] = experiment: Antioxidant activity in mouse RAW264.7 cells assessed as induction of HO1 expression after 24 hrs by immunoblot analysis
RAW264.7 [21] = experiment: Antioxidant activity in LPS-stimulated mouse RAW264.7 cells assessed as induction of HO-1 protein expression at 100 uM after 24 hrs by immunoblot analysis; type: functional, cell-based
RAW264.7 [22] = experiment: Antiinflammatory activity in mouse RAW264.7 cells assessed as inhibition of LPS-induced nitric oxide production after 24 hrs by Griess method; type: functional, cell-based; conditions: RAW264.7, 24 h
RAW264.7 [23] = experiment: Antioxidant activity in mouse RAW264.7 cells assessed as induction of HO1 expression at 50 uM after 24 hrs by immunoblot analysis; type: functional, cell-based
[24] = biological target: T1, Nuclear factor erythroid 2-related factor 2 (Mus musculus); experiment: Induction of nuclear translocation of Nrf2 in mouse RAW264.7 cells assessed as decrease in cytoplasmic fraction at 50 uM after 1 hr; type: cell-based
Outline: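 RAW 264.7 macrophages treated with 50 or 100 μM compound for various times (1–4 h window examined). Cytoplasmic and nuclear fractions were separated and probed for Nrf2 by immunoblot. Translocation was scored as loss of cytoplasmic Nrf2 and nuclear accumulation relative to DMSO control.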

RAW264.7 [25] = experiment: Cytotoxicity against mouse RAW264.7 cells at 1000 uM after 24 hrs by MTT assay; type: cell-based; conditions: raw264.7, 24 h
[26] = biological target: T1, Nuclear factor erythroid 2-related factor 2 (Mus musculus); experiment: Induction of Nrf2-mediated GCLC mRNA expression in mouse RAW264.7 cells at 100 uM after 24 hrs by quantitative RT-PCR analysis relative to control; type: cell-based

In the case of `CC1(C)[C@@H](O)CC[C@]2(C)C3=C(CC[C@@H]12)[C@@]1(C)CC[C@@]2(C)CC[C@@](C)(C(=O)O)C[C@H]2[C@]1(C)CC3` [BRYONOLIC ACID], the Activity [1] is reported as “inactive”, the “fold change (FC)” value (RAW264.7 [2]) is reported as 4.1 and the Activity [3] is reported as “Active”. For the same compound, the Activity (Mus musculus) was “Active”, the fold change (FC) [4] was 11.7 and the “fold change (FC)” value (RAW264.7 [5]) was 11.3. For the same compound, the Activity (RAW264.7 [6]) was 72%, the Activity (RAW264.7 [7]) was “Active” and the Activity [8] was “Active”. The Activity (RAW264.7 [9]) was “Non-toxic”, the fold change (FC) [10] was 1.7 and the fold change (FC) [11] was 1.8. For the same compound, the Activity (RAW264.7 [12]) was “Active”, the Activity (RAW264.7 [13]) was “Active” and the Activity [14] was “Dose-dependent effect”. For the same compound, the Activity (RAW264.7 [15]) was “Active”, the Activity [16] was “inactive” and the solubility [17] was “soluble”. For the same compound, the Activity [18] was “Active”, the fold change (FC) [19] was 3.5 and the Activity (RAW264.7 [20]) was “Dose-dependent effect”. The Activity (RAW264.7 [21]) was “Active”, the IC50 (RAW264.7 [22]) was 53.3 µM and the Activity (RAW264.7 [23]) was “Active”. For the same compound, the Activity [24] was “Active”, the Activity (RAW264.7 [25]) was “Toxic” and the Activity [26] was “inactive”.
